This passage reports IC50 results from ChEMBL document CHEMBL1132273, “Subtype-selective N-methyl-D-aspartate receptor antagonists: synthesis and biological evaluation of 1-(arylalkynyl)-4-benzylpiperidines” (J Med Chem, 1999).

Test [1] concerns the target T1, Glutamate NMDA receptor; Grin1/Grin2b (Rattus norvegicus, UniProt P35439+Q00960). Put plainly: Antagonistic activity against rat NR1A/2B receptor expressed in Xenopus oocytes. In kind it is functional, cell-based, Oocyte. The method in brief: (§1)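 Cloned NR1A/2B receptors in oocytes, recorded by two-electrode voltage clamp at -70 mV in nominally Ca2+-free Ringer (pH 7.4). Drugs are bath perfused, with final DMSO 0.1–1%. IC50 for inhibition of NMDA responses is fitted from partial 3–5 point curves, with the residual fractional response ('min') fixed at 0.15. Mean ± SEM.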

In another test the target is D(2) dopamine receptor (Rattus norvegicus, UniProt P61169). The experiment in a line: Binding affinity against Dopamine receptor D2 from rat using [3H]raclopride as radioligand. The method in brief:
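Washed Sprague–Dawley rat striatal membranes (200 μg protein) incubated with 3 nM [3H]raclopride in 120 mM NaCl/5 mM KCl/50 mM Tris-HCl pH 7.4, 60 min at room temperature. Nine concentrations in duplicate, 1% DMSO final. Nonspecific binding with 300 μM sulpiride.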

Test [2] has as its target T2, Adrenergic receptor alpha-1 (Rattus norvegicus, UniProt P15823+P23944+P43140).
T2 sequence (P15823 whole entry): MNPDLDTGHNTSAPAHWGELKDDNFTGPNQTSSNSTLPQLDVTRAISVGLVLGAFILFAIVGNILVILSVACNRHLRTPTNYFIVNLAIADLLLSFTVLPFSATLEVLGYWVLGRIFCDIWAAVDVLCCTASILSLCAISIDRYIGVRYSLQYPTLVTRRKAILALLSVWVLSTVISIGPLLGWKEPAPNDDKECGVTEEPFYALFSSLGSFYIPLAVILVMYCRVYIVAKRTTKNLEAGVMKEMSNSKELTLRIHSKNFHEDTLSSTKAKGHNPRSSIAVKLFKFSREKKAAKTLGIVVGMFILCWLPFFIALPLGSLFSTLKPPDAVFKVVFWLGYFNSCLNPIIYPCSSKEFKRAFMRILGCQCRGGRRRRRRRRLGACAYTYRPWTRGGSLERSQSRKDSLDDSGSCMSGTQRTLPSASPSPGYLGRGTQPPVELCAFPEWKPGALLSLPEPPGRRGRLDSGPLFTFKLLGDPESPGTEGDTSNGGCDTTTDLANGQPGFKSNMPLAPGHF
T2 sequence (P23944 whole entry): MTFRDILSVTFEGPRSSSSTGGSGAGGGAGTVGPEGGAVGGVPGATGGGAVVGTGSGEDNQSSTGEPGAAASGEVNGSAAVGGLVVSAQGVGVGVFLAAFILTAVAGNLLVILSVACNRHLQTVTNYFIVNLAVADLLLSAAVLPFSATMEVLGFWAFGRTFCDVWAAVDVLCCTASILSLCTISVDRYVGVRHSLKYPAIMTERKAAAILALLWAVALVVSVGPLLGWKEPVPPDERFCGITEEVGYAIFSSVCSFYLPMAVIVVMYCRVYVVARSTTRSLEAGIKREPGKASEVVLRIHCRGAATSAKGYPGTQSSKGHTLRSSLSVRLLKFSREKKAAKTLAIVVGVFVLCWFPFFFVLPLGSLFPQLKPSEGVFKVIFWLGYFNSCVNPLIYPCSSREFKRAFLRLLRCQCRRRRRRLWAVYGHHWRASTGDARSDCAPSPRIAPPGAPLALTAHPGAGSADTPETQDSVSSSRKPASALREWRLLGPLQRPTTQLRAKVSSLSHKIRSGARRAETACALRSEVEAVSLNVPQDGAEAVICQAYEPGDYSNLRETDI
T2 sequence (P43140 whole entry): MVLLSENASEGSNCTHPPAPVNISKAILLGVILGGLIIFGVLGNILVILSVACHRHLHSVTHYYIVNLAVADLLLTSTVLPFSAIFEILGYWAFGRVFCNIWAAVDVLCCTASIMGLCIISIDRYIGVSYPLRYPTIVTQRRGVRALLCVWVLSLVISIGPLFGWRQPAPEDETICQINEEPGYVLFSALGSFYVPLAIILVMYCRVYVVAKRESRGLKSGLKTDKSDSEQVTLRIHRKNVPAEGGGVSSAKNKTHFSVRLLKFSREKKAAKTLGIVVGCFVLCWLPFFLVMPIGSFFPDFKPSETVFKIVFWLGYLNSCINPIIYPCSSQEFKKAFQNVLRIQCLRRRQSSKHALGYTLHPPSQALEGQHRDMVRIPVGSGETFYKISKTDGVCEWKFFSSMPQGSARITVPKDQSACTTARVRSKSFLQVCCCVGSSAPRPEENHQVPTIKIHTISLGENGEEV
Put plainly: Binding affinity against alpha-1 adrenergic receptor from rat using [3H]-prazosin as radioligand. In kind it is protein assay. The method in brief: (§2)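 Rat cortical membranes (Sprague–Dawley, triple-washed; 200 μg protein) incubated with 0.8 nM [3H]prazosin in 140 mM NaCl/5 mM MgCl2/50 mM Tris-HCl pH 7.4, 60 min at room temperature. Nine concentrations in duplicate, 1% DMSO final. Nonspecific binding defined by 10 μM phentolamine.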

Test [3] concerns the target T3, Glutamate NMDA receptor; Grin1/Grin2a (Rattus norvegicus, UniProt P35439+Q00959). Put plainly: Antagonistic activity against rat N-methyl-D-aspartate glutamate receptor 1/2A, expressed in Xenopus oocytes. In kind it is functional, cell-based, Oocyte. The method, boiled down:
(§3)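 Two-electrode voltage clamp at -70 mV in nominally Ca2+-free Ringer (NaCl 115, KCl 2, BaCl2 1.8, HEPES 5 mM, pH 7.4). Drugs are given by bath perfusion at 7–10 mL/min, with final DMSO 0.1–1%. Inhibition of NMDA responses is measured, and IC50 is fitted from partial 3–5 point concentration–inhibition curves with a free residual minimum. Mean ± SEM, n as reported.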

For test [4], the target named is T1, Glutamate NMDA receptor; Grin1/Grin2b. Put plainly: Antagonistic activity against rat N-methyl-D-aspartate glutamate receptor 1/2B expressed in Xenopus oocytes. In kind it is functional, cell-based, Oocyte. The method in brief:
as §1

Test [5] addresses T2, Adrenergic receptor alpha-1. The experiment in a line: The compound was tested for binding affinity against Alpha-1 adrenergic receptor from rat using [3H]prazosin as radioligand. In kind it is protein assay. The method in brief: as §2
The target in test [6] is T4, Glutamate NMDA receptor; Grin1/Grin2c (Rattus norvegicus, UniProt P35439+Q00961). The experiment in a line: Antagonistic activity against rat N-methyl-D-aspartate glutamate receptor 1/2C expressed in Xenopus oocytes. In kind it is functional, cell-based, Oocyte. The method, boiled down:
as §3

The target of test [7] is T3, Glutamate NMDA receptor; Grin1/Grin2a. Put plainly: Antagonistic activity against rat NR1A/2A receptor, expressed in Xenopus oocytes. The test is classed as functional, cell-based, Oocyte. The method, boiled down: as §3
Test [8] deals with T4, Glutamate NMDA receptor; Grin1/Grin2c. Put plainly: The compound was tested for antagonistic activity against rat NR1A/2C receptor expressed in Xenopus oocytes. The test is classed as functional, cell-based, Oocyte. The method in brief:
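Drugs are given by bath perfusion at 7–10 mL/min, with final DMSO 0.1–1%. Inhibition of NMDA responses is measured, and IC50 is fitted from partial 3–5 point concentration–inhibition curves with a free residual minimum. Mean ± SEM, n as reported.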

T3 sequence (Q00959 whole entry, other chains not shown, the tested form may be a part): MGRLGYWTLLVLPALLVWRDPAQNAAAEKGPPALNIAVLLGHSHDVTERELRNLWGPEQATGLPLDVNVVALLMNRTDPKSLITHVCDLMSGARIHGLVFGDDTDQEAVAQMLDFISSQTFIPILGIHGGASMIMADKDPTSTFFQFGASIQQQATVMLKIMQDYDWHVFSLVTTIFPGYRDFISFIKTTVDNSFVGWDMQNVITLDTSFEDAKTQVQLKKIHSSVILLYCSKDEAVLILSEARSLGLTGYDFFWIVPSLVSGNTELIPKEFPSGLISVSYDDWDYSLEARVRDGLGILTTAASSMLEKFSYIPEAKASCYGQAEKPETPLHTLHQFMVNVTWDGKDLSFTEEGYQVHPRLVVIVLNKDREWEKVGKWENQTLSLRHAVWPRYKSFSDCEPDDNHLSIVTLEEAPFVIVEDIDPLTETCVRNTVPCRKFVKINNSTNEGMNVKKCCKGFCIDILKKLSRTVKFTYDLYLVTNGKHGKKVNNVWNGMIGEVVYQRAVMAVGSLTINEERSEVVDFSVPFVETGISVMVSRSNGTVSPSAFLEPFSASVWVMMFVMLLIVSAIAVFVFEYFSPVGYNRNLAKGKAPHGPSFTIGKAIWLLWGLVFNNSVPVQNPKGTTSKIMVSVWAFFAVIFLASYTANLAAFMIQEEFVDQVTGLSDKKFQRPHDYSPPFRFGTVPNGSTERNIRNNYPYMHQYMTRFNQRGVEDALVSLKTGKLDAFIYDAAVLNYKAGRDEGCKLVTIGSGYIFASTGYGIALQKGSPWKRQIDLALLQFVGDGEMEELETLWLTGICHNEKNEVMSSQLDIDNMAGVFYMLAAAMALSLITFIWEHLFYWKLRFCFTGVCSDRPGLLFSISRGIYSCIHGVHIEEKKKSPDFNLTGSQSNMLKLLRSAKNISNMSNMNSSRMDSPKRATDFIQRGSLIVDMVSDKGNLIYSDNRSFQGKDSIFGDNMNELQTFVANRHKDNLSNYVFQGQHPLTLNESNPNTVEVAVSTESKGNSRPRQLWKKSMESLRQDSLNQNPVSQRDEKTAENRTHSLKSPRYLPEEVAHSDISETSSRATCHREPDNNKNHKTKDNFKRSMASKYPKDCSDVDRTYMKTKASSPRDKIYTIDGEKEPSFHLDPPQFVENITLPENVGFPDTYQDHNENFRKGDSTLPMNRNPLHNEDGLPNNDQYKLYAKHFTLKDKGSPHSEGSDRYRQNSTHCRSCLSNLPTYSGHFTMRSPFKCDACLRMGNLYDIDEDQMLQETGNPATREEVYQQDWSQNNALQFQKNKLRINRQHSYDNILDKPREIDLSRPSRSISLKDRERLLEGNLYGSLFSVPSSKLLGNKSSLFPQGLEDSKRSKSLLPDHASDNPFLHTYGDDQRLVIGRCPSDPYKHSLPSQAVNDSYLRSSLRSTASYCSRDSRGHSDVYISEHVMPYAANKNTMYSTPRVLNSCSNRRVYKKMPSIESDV
T1 sequence (Q00960 whole entry, other chains not shown, the tested form may be a part): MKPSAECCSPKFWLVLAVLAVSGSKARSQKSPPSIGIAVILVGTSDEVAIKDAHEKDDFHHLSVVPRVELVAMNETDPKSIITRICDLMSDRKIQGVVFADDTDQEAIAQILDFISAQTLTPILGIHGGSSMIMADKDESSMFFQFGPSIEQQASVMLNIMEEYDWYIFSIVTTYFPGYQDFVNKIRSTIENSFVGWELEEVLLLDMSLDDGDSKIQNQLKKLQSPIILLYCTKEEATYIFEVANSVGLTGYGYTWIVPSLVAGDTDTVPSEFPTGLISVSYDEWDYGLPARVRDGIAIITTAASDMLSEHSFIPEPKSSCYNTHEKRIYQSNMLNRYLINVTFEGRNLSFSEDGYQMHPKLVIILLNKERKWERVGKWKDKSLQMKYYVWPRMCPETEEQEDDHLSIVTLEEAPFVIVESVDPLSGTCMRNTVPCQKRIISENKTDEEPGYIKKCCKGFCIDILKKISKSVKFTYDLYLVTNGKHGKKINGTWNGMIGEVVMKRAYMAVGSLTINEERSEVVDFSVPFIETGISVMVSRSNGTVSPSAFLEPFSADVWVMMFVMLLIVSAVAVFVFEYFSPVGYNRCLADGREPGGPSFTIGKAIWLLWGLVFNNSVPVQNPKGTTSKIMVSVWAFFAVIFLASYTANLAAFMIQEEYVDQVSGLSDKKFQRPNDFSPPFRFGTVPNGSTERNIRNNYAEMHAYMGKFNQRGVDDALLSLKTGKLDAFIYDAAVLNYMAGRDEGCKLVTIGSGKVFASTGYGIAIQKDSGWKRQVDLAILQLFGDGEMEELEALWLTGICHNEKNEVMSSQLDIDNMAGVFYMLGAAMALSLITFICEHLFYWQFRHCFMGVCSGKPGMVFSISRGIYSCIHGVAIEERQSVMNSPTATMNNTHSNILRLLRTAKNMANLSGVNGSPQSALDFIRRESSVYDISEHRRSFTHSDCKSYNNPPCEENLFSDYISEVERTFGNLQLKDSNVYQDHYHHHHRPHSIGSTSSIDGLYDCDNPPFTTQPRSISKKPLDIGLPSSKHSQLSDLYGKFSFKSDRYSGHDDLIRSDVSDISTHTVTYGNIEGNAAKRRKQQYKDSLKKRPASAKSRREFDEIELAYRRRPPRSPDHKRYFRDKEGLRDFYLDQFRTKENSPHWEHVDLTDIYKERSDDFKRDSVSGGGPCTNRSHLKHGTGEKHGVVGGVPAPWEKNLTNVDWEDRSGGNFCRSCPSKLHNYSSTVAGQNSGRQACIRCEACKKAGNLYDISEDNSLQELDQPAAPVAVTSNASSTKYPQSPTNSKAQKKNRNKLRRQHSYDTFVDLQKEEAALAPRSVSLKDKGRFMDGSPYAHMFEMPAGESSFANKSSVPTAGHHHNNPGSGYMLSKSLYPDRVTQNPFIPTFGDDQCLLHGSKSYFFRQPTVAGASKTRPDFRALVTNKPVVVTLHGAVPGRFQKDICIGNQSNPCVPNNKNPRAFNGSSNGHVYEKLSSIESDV
T4 sequence (Q00961 whole entry, other chains not shown): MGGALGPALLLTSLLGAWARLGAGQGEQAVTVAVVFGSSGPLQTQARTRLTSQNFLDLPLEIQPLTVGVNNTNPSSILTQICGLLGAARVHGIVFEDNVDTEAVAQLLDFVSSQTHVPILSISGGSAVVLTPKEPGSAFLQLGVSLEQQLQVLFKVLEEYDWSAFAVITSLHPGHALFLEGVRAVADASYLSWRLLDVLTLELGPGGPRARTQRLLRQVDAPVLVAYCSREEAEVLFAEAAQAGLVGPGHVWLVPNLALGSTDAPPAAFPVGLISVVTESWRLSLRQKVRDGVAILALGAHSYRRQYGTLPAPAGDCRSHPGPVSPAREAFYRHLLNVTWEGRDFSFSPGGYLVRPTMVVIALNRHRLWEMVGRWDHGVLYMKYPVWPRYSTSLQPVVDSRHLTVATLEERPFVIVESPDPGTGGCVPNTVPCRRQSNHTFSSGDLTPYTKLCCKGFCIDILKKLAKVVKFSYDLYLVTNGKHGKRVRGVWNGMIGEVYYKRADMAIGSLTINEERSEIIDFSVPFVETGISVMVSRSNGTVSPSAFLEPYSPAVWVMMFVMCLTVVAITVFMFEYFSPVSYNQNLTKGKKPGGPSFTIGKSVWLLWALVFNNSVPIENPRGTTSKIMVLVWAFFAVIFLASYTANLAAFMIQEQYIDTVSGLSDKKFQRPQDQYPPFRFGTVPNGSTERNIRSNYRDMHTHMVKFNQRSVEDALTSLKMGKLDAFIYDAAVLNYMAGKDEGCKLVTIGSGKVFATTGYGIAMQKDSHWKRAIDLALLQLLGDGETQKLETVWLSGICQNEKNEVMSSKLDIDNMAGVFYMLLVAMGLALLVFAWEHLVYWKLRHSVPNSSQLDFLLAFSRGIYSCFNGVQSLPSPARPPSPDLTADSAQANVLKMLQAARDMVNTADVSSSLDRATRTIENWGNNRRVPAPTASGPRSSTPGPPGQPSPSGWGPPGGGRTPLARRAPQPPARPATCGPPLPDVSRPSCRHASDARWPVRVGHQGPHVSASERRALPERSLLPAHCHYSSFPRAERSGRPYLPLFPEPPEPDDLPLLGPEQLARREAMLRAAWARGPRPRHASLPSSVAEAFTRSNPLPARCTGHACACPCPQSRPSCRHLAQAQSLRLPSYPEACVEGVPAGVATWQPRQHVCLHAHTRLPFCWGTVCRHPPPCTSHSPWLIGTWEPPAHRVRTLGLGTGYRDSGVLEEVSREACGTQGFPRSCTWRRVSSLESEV
Sequence of D(2) dopamine receptor (P61169 whole entry): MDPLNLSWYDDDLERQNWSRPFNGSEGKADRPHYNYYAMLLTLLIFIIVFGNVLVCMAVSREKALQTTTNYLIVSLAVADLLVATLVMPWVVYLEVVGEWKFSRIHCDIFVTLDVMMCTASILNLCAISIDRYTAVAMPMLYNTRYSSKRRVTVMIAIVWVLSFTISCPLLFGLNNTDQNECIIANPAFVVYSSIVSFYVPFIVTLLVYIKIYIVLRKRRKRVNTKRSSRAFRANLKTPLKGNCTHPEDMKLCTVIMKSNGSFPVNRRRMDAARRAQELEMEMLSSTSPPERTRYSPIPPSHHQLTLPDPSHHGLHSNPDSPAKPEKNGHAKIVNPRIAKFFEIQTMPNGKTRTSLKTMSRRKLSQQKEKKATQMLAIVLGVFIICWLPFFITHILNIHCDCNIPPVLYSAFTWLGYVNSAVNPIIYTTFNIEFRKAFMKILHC

Usually IC50 stands for the concentration that gives 50% inhibition. A low value points to inhibition by little substance. In the case of `Nc1ccc(C#CCCN2CCC(Cc3ccccc3)CC2)cc1`, the IC50 in [1] came to 0.43 µM; at D(2) dopamine receptor, 0.8 µM; in [2], 1 µM.

As for `CS(=O)(=O)Nc1ccc(C#CCCN2CCC(Cc3ccccc3)CC2)cc1`, the IC50 on D(2) dopamine receptor is 0.2 µM; in test [3] it was more than 100 µM; in [4] it was 0.24 µM; in test [5] it was 1.2 µM; in test [6] it was more than 100 µM.

With `Clc1ccccc1C#CCCN1CCC(Cc2ccccc2)CC1`, the 50% inhibitory concentration (IC50) in test [1] was 1.2 µM; in test [7], 85 µM; in [8] it was more than 100 µM.

For `Nc1ccc(C#CCCN2CCC(Cc3ccc(F)cc3)CC2)cc1`, the IC50 in [1] was 0.26 µM; at D(2) dopamine receptor it was 0.4 µM; in [2], 0.7 µM; in test [7], 70 µM; in test [8], more than 100 µM.

Take `Nc1ccccc1C#CCCN1CCC(Cc2ccccc2)CC1`: the figures for the IC50 in test [1], in test [7] and in test [8] were 1.1 µM, 70 µM and more than 100 µM, respectively.

Turning to `Clc1cccc(C#CCCN2CCC(Cc3ccccc3)CC2)c1`, the 50% inhibitory concentration (IC50) was 3.8 µM in [1], more than 100 µM in [7] and more than 100 µM in test [8].

Take `Cc1ccc(CC2(O)CCN(CCC#Cc3ccc(N)cc3)CC2)cc1`: the IC50 in [1] is 0.37 µM; at D(2) dopamine receptor, 10 µM; in test [2], 85 µM; in test [7], 68 µM; in test [8] it was more than 100 µM.

As for `Oc1ccc(C#CCCN2CCC(Cc3ccccc3)CC2)cc1`, the IC50 in test [1] was 0.17 µM; at D(2) dopamine receptor, 0.29 µM; in test [2] it was 0.58 µM; in [7] it was more than 100 µM.

With `Nc1ccc(C#CCCCN2CCC(Cc3ccccc3)CC2)cc1`, the IC50 in [1] is 0.38 µM; in test [7], 12 µM; in test [8], more than 100 µM.

In the case of `Oc1ccc(C#CCN2CCC(Cc3ccccc3)CC2)cc1`, the IC50 in test [1] was 0.1 µM; on D(2) dopamine receptor, 1.7 µM; in [2], 1.5 µM; in test [7], more than 100 µM; in [8] it was more than 100 µM.

For the molecule `O=[N+]([O-])c1ccc(C#CCCN2CCC(Cc3ccccc3)CC2)cc1`, the IC50 in test [7] and in [8] was more than 100 µM in each case.

As for `COc1ccc(C#CCCN2CCC(Cc3ccccc3)CC2)cc1`, the IC50 in [1] was 2.6 µM; in test [7], more than 100 µM; in test [8], more than 100 µM.

As for `NCc1cccc(C#CCCN2CCC(Cc3ccccc3)CC2)c1`, the IC50 at D(2) dopamine receptor was 0.3 µM; in [4], 0.52 µM; in test [5], 0.8 µM; in [6], more than 100 µM.

Consider `CC(=O)Nc1ccc(C#CCN2CCC(Cc3ccccc3)CC2)cc1`, for which the values for the IC50 in test [3], in [4] and in [6] were 56 µM, 13 µM and more than 100 µM, respectively.

Turning to `Nc1ccc(C#CCCN2CCC(O)(Cc3ccc(F)cc3)CC2)cc1`, the concentration for half-maximal inhibition (IC50) in test [1] is 0.65 µM; on D(2) dopamine receptor, 7.9 µM; in [2], 31 µM; in test [7] it was 29 µM; in [8] it was more than 100 µM.

With `NC(=O)c1ccc(C#CCCN2CCC(Cc3ccccc3)CC2)cc1`, the figures for the IC50 in test [3], in test [4] and in test [6] were more than 100 µM, 2 µM and more than 100 µM, respectively.

Regarding `Nc1ccc(C#CCN2CCC(Cc3ccccc3)CC2)cc1`, the IC50 in [7] and in test [8] was more than 100 µM in each case.

As for `Nc1cccc(C#CCCN2CCC(Cc3ccccc3)CC2)c1`, the half-inhibitory concentration (IC50) in test [1] was 1.1 µM; in test [7], more than 100 µM; in test [8], more than 100 µM.

Consider `Nc1ccc(C#CCCN2CCC(Cc3ccc(Cl)cc3)CC2)cc1`, for which the half-maximal inhibitory concentration (IC50) in test [1] turned out to be 1.2 µM.

Consider `Clc1ccc(C#CCCN2CCC(Cc3ccccc3)CC2)cc1`, for which the IC50 is 4 µM in test [1], 47 µM in [7] and more than 100 µM in [8].

Turning to `Nc1ccc(C#CCCN2CCC(Cc3ccccc3)CC2)cc1N`, the IC50 is 0.19 µM in [1]; 1.1 µM at D(2) dopamine receptor; 1 µM in [2]; more than 100 µM in [7]; more than 100 µM in test [8].

Turning to `Cc1ccc(CC2CCN(CCC#Cc3ccc(N)cc3)CC2)cc1`, the IC50 in test [1] was 0.31 µM; at D(2) dopamine receptor, 0.8 µM; in [2], 1.2 µM; in test [7] it was 75 µM; in [8], 27 µM.

Consider `NS(=O)(=O)c1ccc(C#CCCN2CCC(Cc3ccccc3)CC2)cc1`, for which the IC50 at D(2) dopamine receptor was 0.1 µM; in [3], 22 µM; in [4], 0.31 µM; in [5] it was 1.4 µM; in test [6], more than 100 µM.

On to `CS(=O)(=O)Nc1ccc(C#CCN2CCC(Cc3ccccc3)CC2)cc1`, for which the IC50 on D(2) dopamine receptor is 12 µM; in test [3] it was more than 100 µM; in test [4], 0.15 µM; in [5], 2.2 µM; in test [6], more than 100 µM.

For `CNc1ccc(C#CCCN2CCC(Cc3ccccc3)CC2)cc1`, the IC50 at D(2) dopamine receptor is 0.3 µM; in test [3], 84 µM; in [4] it was 0.46 µM; in [5], 1 µM; in test [6] it was more than 100 µM.

Turning to `CN(C)c1ccc(C#CCCN2CCC(Cc3ccccc3)CC2)cc1`, the IC50 in test [3] is more than 100 µM; in test [4], 15 µM; in test [6], more than 100 µM.

Regarding `Cc1ccc(C#CCCN2CCC(Cc3ccccc3)CC2)cc1`, the IC50 in test [1] is 4.2 µM; in [7], 42 µM; in [8] it was more than 100 µM.

Turning to `Nc1ccc(C#CCCN2CCC(O)(Cc3ccccc3)CC2)cc1`, the IC50 in test [1] is 0.83 µM; on D(2) dopamine receptor, 15 µM; in test [2] it was 63 µM; in [7], more than 100 µM.

Turning to `CC(=O)Nc1ccc(C#CCCCN2CCC(Cc3ccccc3)CC2)cc1`, the values for the IC50 in test [3], in [4] and in [6] were more than 100 µM, 1.4 µM and more than 100 µM, respectively.

As for `Fc1ccc(C#CCCN2CCC(Cc3ccccc3)CC2)cc1`, the half-inhibitory concentration (IC50) in test [1] was 2.7 µM; in [7] it was more than 100 µM; in [8], more than 100 µM.
